Laboratory results as given in ChEMBL document CHEMBL4819034, “Tricyclic-Carbocyclic RORγt Inverse Agonists-Discovery of BMS-986313” (J Med Chem, 2021).
pEC50: −log10 of the molar value.

What was measured:
[1] = molecular target: T1, Nuclear receptor ROR-gamma (Homo sapiens, UniProt P51449); experiment: Inverse agonist activity at recombinant full-length human Gal4-fused RORgammat expressed in human Jurkat cells incubated for 18 hrs by steady-glo luciferase reporter gene assay; assay type: cell-based
T1 sequence (P51449 whole entry): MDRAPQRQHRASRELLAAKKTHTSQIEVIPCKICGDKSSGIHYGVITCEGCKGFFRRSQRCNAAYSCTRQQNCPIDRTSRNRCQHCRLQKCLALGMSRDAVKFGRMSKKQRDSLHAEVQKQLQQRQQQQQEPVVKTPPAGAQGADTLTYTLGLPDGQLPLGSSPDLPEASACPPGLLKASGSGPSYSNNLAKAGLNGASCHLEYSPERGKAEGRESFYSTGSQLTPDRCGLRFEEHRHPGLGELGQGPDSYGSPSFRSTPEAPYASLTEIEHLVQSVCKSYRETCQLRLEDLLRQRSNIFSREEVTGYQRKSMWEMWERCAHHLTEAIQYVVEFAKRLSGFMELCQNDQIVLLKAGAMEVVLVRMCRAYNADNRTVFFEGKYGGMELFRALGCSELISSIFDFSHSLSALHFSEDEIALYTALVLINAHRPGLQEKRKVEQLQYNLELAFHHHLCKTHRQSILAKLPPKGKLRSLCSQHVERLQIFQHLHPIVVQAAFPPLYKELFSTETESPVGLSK

[2] = molecular target: T1, Nuclear receptor ROR-gamma; experiment: Inverse agonist activity at RORgammat in CD3 and CD28-stimulated human whole blood assessed as suppression of IL17 preincubated for 1 hr followed by CD3 and CD28 stimulation measured after 20 hrs by AlphaLISA method; assay type: tissue-based
[3] = Metabolic stability in human liver microsomes assessed as parent compound remaining; assay type: ADME, Microsome
Procedure, shortened: (§1)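 Test compound at 0.5 μM initial concentration incubated with human, mouse or rat liver microsomes (protein 1 mg/mL). Metabolic stability reported as percent of parent compound remaining after incubation.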

[4] = Metabolic stability in mouse liver microsomes assessed as parent compound remaining; assay type: ADME, Microsome; procedure, shortened: as §1
[5] = Metabolic stability in rat liver microsomes assessed as parent compound remaining; assay type: ADME, Microsome; procedure, shortened: as §1
[6] = Half life in rat liver microsomes; assay type: ADME, Microsome
Procedure, shortened: (§2)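 Liver microsome half-life (min) measured in human, mouse, rat, dog and cyno liver microsomes.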

[7] = Half life in dog liver microsomes; assay type: ADME, Canis lupus familiaris, Microsome; procedure, shortened: as §2
[8] = Half life in human liver microsomes; assay type: ADME, Microsome; procedure, shortened: as §2
[9] = Half life in mouse liver microsomes; assay type: ADME, Microsome; procedure, shortened: as §2
[10] = Half life in cynomolgus monkey liver microsomes; assay type: ADME, Macaca fascicularis, Microsome; procedure, shortened: as §2
[11] = Permeability across apical to basolateral membrane in human Caco-2 cells; assay type: ADME, cell-based; conditions: read-out: permeability
Procedure, shortened: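 Caco-2 monolayer permeability, apical-to-basolateral direction (Pc, nm/s). An efflux ratio is also reported.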

SMILES	Stabilty [3] [%]	Stabilty [4] [%]	Stabilty [5] [%]	further results
CN(C(=O)C(C)(C)O)[C@@H]1CC[C@@]2(S(=O)(=O)c3ccc(F)cc3)c3ccc(C(F)(C(F)(F)F)C(F)(F)F)cc3CC[C@@H]12	–	–	–	pEC50 [1]: 7.35; pEC50 [2]: 5.56
CC(=O)N1CCC(C(=O)N[C@@H]2CC[C@@]3(S(=O)(=O)c4ccc(F)cc4)c4ccc(C(F)(C(F)(F)F)C(F)(F)F)cc4CC[C@@H]23)CC1	61	67	100	–
CC(C)(O)CNC(=O)[C@@H]1CC[C@@]2(S(=O)(=O)c3ccc(F)cc3)c3ccc(C(F)(C(F)(F)F)C(F)(F)F)cc3CC[C@@H]12	–	–	–	half-life [6]: 18 min; half-life [7]: 27 min
O=C(N[C@@H]1CC[C@@]2(S(=O)(=O)c3ccc(F)cc3)c3ccc(C(F)(C(F)(F)F)C(F)(F)F)cc3CC[C@@H]12)C1(O)CCNCC1	100	88	83	–
[2H]C([2H])([2H])N1C(=O)C(F)CC1C(=O)N[C@@H]1CC[C@@]2(S(=O)(=O)c3ccc(F)cc3)c3ccc(C(F)(C(F)(F)F)C(F)(F)F)cc3CC[C@@H]12 (single isomer, unassigned)	100	86	100	half-life [8]: 46 min; half-life [9]: 38 min; half-life [6]: 56 min; half-life [7]: 120 min; half-life [10]: 24 min; Papp A→B [11]: 9.2 ×10⁻⁶ cm/s
CS(=O)(=O)N[C@@H]1CC[C@@]2(S(=O)(=O)c3ccc(F)cc3)c3ccc(C(F)(C(F)(F)F)C(F)(F)F)cc3CC[C@@H]12	–	–	–	pEC50 [1]: 8.14; pEC50 [2]: 6.80
O=C(N[C@@H]1CC[C@@]2(S(=O)(=O)c3ccc(F)cc3)c3ccc(C(F)(C(F)(F)F)C(F)(F)F)cc3CC[C@@H]12)C1(O)CCOCC1	100	75	66	–
CC(C)(C(=O)N[C@@H]1CC[C@@]2(S(=O)(=O)c3ccc(F)cc3)c3ccc(C(F)(C(F)(F)F)C(F)(F)F)cc3CC[C@@H]12)N1CCNCC1	74	78	97	pEC50 [1]: 7.20
[2H]C([2H])([2H])N1C(=O)C(O)CC1C(=O)N[C@@H]1CC[C@@]2(S(=O)(=O)c3ccc(F)cc3)c3ccc(C(F)(C(F)(F)F)C(F)(F)F)cc3CC[C@@H]12 (single isomer, unassigned)	99	100	100	pEC50 [1]: 7.91; pEC50 [2]: 6.87
CC(C)(C(=O)N[C@@H]1CC[C@@]2(S(=O)(=O)c3ccc(F)cc3)c3ccc(C(F)(C(F)(F)F)C(F)(F)F)cc3CC[C@@H]12)N1CCOCC1	0.3	0.3	0.4	–
O=C(N[C@@H]1CC[C@@]2(S(=O)(=O)c3ccc(F)cc3)c3ccc(C(F)(C(F)(F)F)C(F)(F)F)cc3CC[C@@H]12)C1(O)CCCCC1	50	56	22	–

Further lines, with some results ahead:

Stabilty [3] [%]	Stabilty [4] [%]	Stabilty [5] [%]	SMILES	further results
80	100	100	CC(C)(N)C(=O)N[C@@H]1CC[C@@]2(S(=O)(=O)c3ccc(F)cc3)c3ccc(C(F)(C(F)(F)F)C(F)(F)F)cc3CC[C@@H]12	pEC50 [1]: 7.52; pEC50 [2]: 6.79
40	32	10	CNC(=O)N[C@@H]1CC[C@@]2(S(=O)(=O)c3ccc(F)cc3)c3ccc(C(F)(C(F)(F)F)C(F)(F)F)cc3CC[C@@H]12	–
97	93	41	O=C(NCCO)N[C@@H]1CC[C@@]2(S(=O)(=O)c3ccc(F)cc3)c3ccc(C(F)(C(F)(F)F)C(F)(F)F)cc3CC[C@@H]12	–
100	93	10	CC(=O)NCC(=O)N[C@@H]1CC[C@@]2(S(=O)(=O)c3ccc(F)cc3)c3ccc(C(F)(C(F)(F)F)C(F)(F)F)cc3CC[C@@H]12	–
82	65	34	O=C(CO)N[C@@H]1CC[C@@]2(S(=O)(=O)c3ccc(F)cc3)c3ccc(C(F)(C(F)(F)F)C(F)(F)F)cc3CC[C@@H]12	–
–	90	100	CC(=O)N[C@@H]1CC[C@@]2(S(=O)(=O)c3ccc(F)cc3)c3ccc(C(F)(C(F)(F)F)C(F)(F)F)cc3CC[C@@H]12	–
98	85	89	CC(C)(N)CC(=O)N[C@@H]1CC[C@@]2(S(=O)(=O)c3ccc(F)cc3)c3ccc(C(F)(C(F)(F)F)C(F)(F)F)cc3CC[C@@H]12	–
71	70	14	C[C@@H](O)C(=O)N[C@@H]1CC[C@@]2(S(=O)(=O)c3ccc(F)cc3)c3ccc(C(F)(C(F)(F)F)C(F)(F)F)cc3CC[C@@H]12	–
54	–	42	CC(C)(O)CNC(=O)N[C@@H]1CC[C@@]2(S(=O)(=O)c3ccc(F)cc3)c3ccc(C(F)(C(F)(F)F)C(F)(F)F)cc3CC[C@@H]12	–
97	86	90	CC(C)(O)CC(=O)N[C@@H]1CC[C@@]2(S(=O)(=O)c3ccc(F)cc3)c3ccc(C(F)(C(F)(F)F)C(F)(F)F)cc3CC[C@@H]12	–
